Source: ChEMBL document CHEMBL1123371, “5-HT1 and 5-HT2 binding characteristics of some quipazine analogues” (J Med Chem, 1986)
Activity calls are given as the source filed them. The rule behind the calls is not given here.

Assays:
[1] = system: Rattus norvegicus; test: Compound was evaluated in stimulus generalization test using animals trained to discriminate TFMPP from saline, and the drug appropriate responding at dose of 3.0 mg/kg; assay type: functional
In short: (§1)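 Male Sprague-Dawley rats (n = 6) trained to discriminate 0.5 mg/kg TFMPP HCl from saline on a two-lever operant task, VI 15-s food reward. Challenge doses were given ip in random order 15 min before a 2.5-min extinction test, with at least three training sessions between tests. Fewer than five total responses was scored as disruption.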

[2] = system: Rattus norvegicus; test: Compound was evaluated in stimulus generalization test using animals trained to discriminate TFMPP from saline, and the mean responses per min at dose of 3.0 mg/kg; assay type: functional; in short: as §1
[3] = Displacement of [3H]5-HT from 5-hydroxytryptamine 1 receptor of rat cortical membrane homogenates
[4] = system: Rattus norvegicus; test: Stimulus generalization studies in TFMPP trained animals and the number of animals responding /number to receive dose of drug was determined at dose of 1 mg/kg; 3/3; assay type: functional; in short: as §1
[5] = system: Rattus norvegicus; test: Compound was evaluated in tests of stimulus generalization using animals trained to discriminate DOM from saline, and the mean responses per min at dose of 5.0 mg/kg; assay type: functional
In short: (§2)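 Male Sprague-Dawley rats (n = 10) trained to discriminate 1.0 mg/kg DOM HCl from saline on a two-lever operant task, VI 15-s food reinforcement. Test doses were given ip in random order, 15 min pre-session, with at least three training sessions between tests. Responding was scored in a 2.5-min extinction session. Rats with fewer than five total responses were counted as disrupted.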

[6] = system: Rattus norvegicus; test: Compound was evaluated in tests of stimulus generalization using animals trained to discriminate DOM from saline, and the drug appropriate responding at dose of 3.5 mg/kg; assay type: functional; in short: as §2
[7] = system: Rattus norvegicus; test: Compound was evaluated in stimulus generalization test using animals trained to discriminate TFMPP from saline, and the drug appropriate responding at dose of 3.5 mg/kg; assay type: functional; in short: as §1
[8] = system: Rattus norvegicus; test: Compound was evaluated in stimulus generalization test using animals trained to discriminate TFMPP from saline, and the drug appropriate responding at dose of 4.0 mg/kg; Not responding; assay type: functional, organism-based; set-up: dose 4 mg/kg; in short: as §1
[9] = system: Rattus norvegicus; test: Stimulus generalization studies in TFMPP trained animals and the number of animals responding /number to receive dose of drug was determined at dose of 3 mg/kg; 2/3; assay type: functional
[10] = system: Rattus norvegicus; test: Compound was evaluated in stimulus generalization test using animals trained to discriminate TFMPP from saline, and the mean responses per min at dose of 3.5 mg/kg; assay type: functional; in short: as §1
[11] = biological target: Serotonin 2 (5-HT2) receptor (Rattus norvegicus, UniProt P30994+P08909+P14842); test: Displacement of [3H]ketanserin from 5-hydroxytryptamine 2 receptor of rat cortical membrane homogenates
[12] = system: Rattus norvegicus; test: Compound was evaluated in stimulus generalization test using animals trained to discriminate TFMPP from saline, and the mean responses per min at dose of 1.0 mg/kg; assay type: functional; in short: as §1
[13] = system: Rattus norvegicus; test: Compound was evaluated in stimulus generalization studies in DOM trained animals and the number of animals responding /number ot receive dose of drug at dose of 3.5 mg/kg; 4/4; assay type: functional; in short: as §2
[14] = system: Rattus norvegicus; test: Compound was evaluated in tests of stimulus generalization using animals trained to discriminate DOM from saline, and the mean responses per min at dose of 3.5 mg/kg; assay type: functional; in short: as §2
[15] = system: Rattus norvegicus; test: Compound was evaluated in stimulus generalization studies in DOM trained animals and the number of animals responding /number ot receive dose of drug at dose of 0.6 mg/kg; 3/3; assay type: functional; in short: as §2
[16] = system: Rattus norvegicus; test: Stimulus generalization studies in TFMPP trained animals and the number of animals responding /number to receive dose of drug was determined at dose of 3.5 mg/kg; 2/3; assay type: functional
[17] = system: Rattus norvegicus; test: Stimulus generalization studies in TFMPP trained animals and the number of animals responding /number to receive dose of drug was determined at dose of 4.0 mg/kg; 0/3; assay type: functional
[18] = system: Rattus norvegicus; test: Compound was evaluated in stimulus generalization test using animals trained to discriminate TFMPP from saline, and the drug appropriate responding at dose of 1.0 mg/kg; assay type: functional; in short: as §1
[19] = system: Rattus norvegicus; test: Compound was evaluated in tests of stimulus generalization using animals trained to discriminate DOM from saline, and the mean responses per min at dose of 0.6 mg/kg; assay type: functional; in short: as §2
[20] = system: Rattus norvegicus; test: Compound was evaluated in tests of stimulus generalization using animals trained to discriminate DOM from saline, and the mean responses per min at dose of 2.5 mg/kg; assay type: functional; in short: as §2
[21] = system: Rattus norvegicus; test: Compound was evaluated in tests of stimulus generalization using animals trained to discriminate DOM from saline, and the drug appropriate responding at dose of 5.0 mg/kg; assay type: functional; in short: as §2
[22] = system: Rattus norvegicus; test: Compound was evaluated in tests of stimulus generalization using animals trained to discriminate DOM from saline, and the drug appropriate responding at dose of 0.6 mg/kg; assay type: functional; in short: as §2
[23] = system: Rattus norvegicus; test: Compound was evaluated in stimulus generalization studies in DOM trained animals and the number of animals responding /number ot receive dose of drug at dose of 5.0 mg/kg; 3/4; assay type: functional; in short: as §2
[24] = system: Rattus norvegicus; test: Compound was evaluated in stimulus generalization studies in DOM trained animals and the number of animals responding /number ot receive dose of drug at dose of 2.5 mg/kg; 4/4; assay type: functional; in short: as §2
[25] = system: Rattus norvegicus; test: Compound was evaluated in tests of stimulus generalization using animals trained to discriminate DOM from saline, and the drug appropriate responding at dose of 2.5 mg/kg; assay type: functional; in short: as §2
[26] = species: Rattus norvegicus; test: Compound was tested for the doses at which the animals would be expected to make approximately 50% of their responses on the DOM-appropriate lever; assay type: functional
In short: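 DOM-trained rats (1.0 mg/kg DOM HCl vs saline, two-lever, VI 15 s, food) were given ip doses 15 min before a 2.5-min extinction session. Where >80% of responses fell on the DOM lever (generalization), the dose expected to give about 50% DOM-lever responding was calculated from dose–response data and reported with 95% confidence limits.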

`c1ccc2cc(N3CCNCC3)ccc2c1` gave a Drug responding [1] of 12%, a Mean response/min [2] of 7 and a Ki [3] of 265 nM. It also gave an Activity [4] of 3, a Mean response/min [5] of 8.7 and a Drug responding [6] of 71%. The Drug responding [7] was 25%, the Drug responding [8] was “inactive” and the Activity [9] was 2. For the same compound, the Mean response/min [10] was 7, the Ki [11] was 70 nM and the Mean response/min [12] was 20.6. The Activity [13] was 4, the Mean response/min [14] was 8 and the Activity [15] was 3. The Activity [16] was 2, the Activity [17] was 0 and the Drug responding [18] was 6%. For the same compound, the Mean response/min [19] was 16.1, the Mean response/min [20] was 16.8 and the Drug responding [21] was 88%. The Drug responding [22] was 3%, the Activity [23] was 3 and the Activity [24] was 4. It also gave a Drug responding [25] of 33% and an ED50 [26] of 2.9 mg/kg.
